Test results reported in ChEMBL document CHEMBL4118021, “Studies of TAK1-centered polypharmacology with novel covalent TAK1 inhibitors” (Bioorg Med Chem, 2017).
Values belong to the molecule of their own block, whether it stands above or below them. Active and inactive are the calls of the source. The calls are words filed in the database; no cut-off is given here.

How the values were obtained:
[1] = target: Tyrosine-protein kinase receptor UFO (Homo sapiens) (UniProt P30530); experiment: Inhibition of AXL in human SKCO1 cells at 1 uM after 4 hrs using biotin labeled NCMLNENMSVCVADFGLSKK probe by mass-spectrometric analysis relative to control; assay type: cell-based
BaF3 = experiment: Antiproliferative activity against mouse BA/F3 cells harboring KRAS G12D mutant after 72 hrs by CellTiter-Glo assay; assay type: functional, cell-based; settings: BaF3, 72 h
[2] = target: Serine/threonine-protein kinase TAO2 (Homo sapiens) (UniProt Q9UL54); experiment: Inhibition of TAO2 in human SKCO1 cells at 1 uM after 4 hrs using biotin labeled DVKAGNILLSEPGLVK probe by mass-spectrometric analysis relative to control; assay type: cell-based
[3] = target: T1, 80S Ribosome (Homo sapiens) (UniProt P08865+P42677+P62753+P15880+P23396+P61247+P62701+P22090+P46782+P62081+P62241+P46781+P46783+P62280+P25398+P62277+P62263+P62841+P62244+P62249+P08708+P62269+P39019+P60866+P63220+P62266+P62847+P62851+P62854+P62979+P62857+P62273+P62861+P39023+P36578+P46777+Q02878+P18124+P62424+P62917+P32969+P27635+P62906+P62913+P30050+P26373+P40429+P50914+P61313+P18621+Q07020+Q02543+P84098+P46778+P35268+P62829+P62750+P83731+P61254+P61353+P46776+P46779+P47914+P62888+P62899+P62910+P49207+P42766+P18077+Q9Y3U8+P83881+P61927+P61513+P63173+P62891+P62945+P05388+P05386); experiment: Binding affinity to RPL28 in human NCI-H23 cells at 1 uM by mass spectrometry based pull down assay; assay type: cell-based
[4] = target: Protein LSM12 (Homo sapiens) (UniProt Q3MHD2); experiment: Binding affinity to LSM12 in human NCI-H23 cells at 1 uM by mass spectrometry based pull down assay; assay type: cell-based
[5] = target: T1, 80S Ribosome (Homo sapiens); experiment: Binding affinity to RPL10 in human NCI-H358 cells at 1 uM by mass spectrometry based pull down assay; assay type: cell-based
[6] = target: Eukaryotic translation initiation factor 5B (Homo sapiens) (UniProt O60841); experiment: Binding affinity to EIF5B in human NCI-H23 cells at 1 uM by mass spectrometry based pull down assay; assay type: cell-based
[7] = target: Clathrin light chain A (Homo sapiens) (UniProt P09496); experiment: Binding affinity to CLTA in human NCI-H358 cells at 1 uM by mass spectrometry based pull down assay; assay type: cell-based
[8] = target: Thymidylate kinase (Homo sapiens) (UniProt P23919); experiment: Binding affinity to DTYMK in human NCI-H23 cells at 1 uM by mass spectrometry based pull down assay; assay type: cell-based
[9] = target: COP9 signalosome complex subunit 8 (Homo sapiens) (UniProt Q99627); experiment: Binding affinity to COPS8 in human NCI-H23 cells at 1 uM by mass spectrometry based pull down assay; assay type: cell-based
[10] = target: Medium-chain specific acyl-CoA dehydrogenase, mitochondrial (Homo sapiens) (UniProt P11310); experiment: Binding affinity to ACADM in human NCI-H358 cells at 1 uM by mass spectrometry based pull down assay; assay type: cell-based
How it was run: (§1)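 NCI-H23 or NCI-H358 cells were grown and lysed. Lysates were incubated overnight at 4 °C with 1 μM biotinylated covalent probe or DMSO, then pulled down on streptavidin beads. Proteins were run on polyacrylamide gels and stained with Coomassie. Bands were excised, digested and identified by mass spectrometry.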

[11] = target: Proteasome adapter and scaffold protein ECM29 (Homo sapiens) (UniProt Q5VYK3); experiment: Binding affinity to KIAA0368 in human NCI-H358 cells at 1 uM by mass spectrometry based pull down assay; assay type: cell-based
[12] = target: Testis-expressed protein 264 (Homo sapiens) (UniProt Q9Y6I9); experiment: Binding affinity to TEX264 in human NCI-H23 cells at 1 uM by mass spectrometry based pull down assay; assay type: cell-based
[13] = target: Phosphoinositide 3-kinase regulatory subunit 4 (Homo sapiens) (UniProt Q99570); experiment: Binding affinity to PIK3R4 in human NCI-H23 cells at 1 uM by mass spectrometry based pull down assay; assay type: cell-based
[14] = target: Protein diaphanous homolog 1 (Homo sapiens) (UniProt O60610); experiment: Binding affinity to DIAPH1 in human NCI-H358 cells at 1 uM by mass spectrometry based pull down assay; assay type: cell-based
NCI-H23 = experiment: Binding affinity to PSMA1 in human NCI-H23 cells at 1 uM by mass spectrometry based pull down assay; assay type: cell-based
[15] = target: Protein SET (Homo sapiens) (UniProt Q01105); experiment: Binding affinity to SET in human NCI-H358 cells at 1 uM by mass spectrometry based pull down assay; assay type: cell-based
[16] = target: Glycogen synthase kinase-3 alpha (Homo sapiens) (UniProt P49840); experiment: Binding affinity to GSK3A in human NCI-H23 cells at 1 uM by mass spectrometry based pull down assay; assay type: cell-based
[17] = target: General vesicular transport factor p115 (Homo sapiens) (UniProt O60763); experiment: Binding affinity to USO1 in human NCI-H358 cells at 1 uM by mass spectrometry based pull down assay; assay type: cell-based
[18] = target: T-complex protein 1 subunit theta (Homo sapiens) (UniProt P50990); experiment: Binding affinity to CCT8 in human NCI-H23 cells at 1 uM by mass spectrometry based pull down assay; assay type: cell-based
[19] = target: Translocon-associated protein subunit delta (Homo sapiens) (UniProt P51571); experiment: Binding affinity to SSR4 in human NCI-H23 cells at 1 uM by mass spectrometry based pull down assay; assay type: cell-based
[20] = target: ATP-citrate synthase (Homo sapiens) (UniProt P53396); experiment: Binding affinity to ACLY in human NCI-H23 cells at 1 uM by mass spectrometry based pull down assay; assay type: cell-based; how it was run: as §1
[21] = target: Citrate synthase, mitochondrial (Homo sapiens) (UniProt O75390); experiment: Binding affinity to CS in human NCI-H358 cells at 1 uM by mass spectrometry based pull down assay; assay type: cell-based
[22] = target: Heterogeneous nuclear ribonucleoprotein U (Homo sapiens) (UniProt Q00839); experiment: Binding affinity to HNRNPU in human NCI-H358 cells at 1 uM by mass spectrometry based pull down assay; assay type: cell-based
[23] = target: BLOC-2 complex member HPS6 (Homo sapiens) (UniProt Q86YV9); experiment: Binding affinity to HPS6 in human NCI-H358 cells at 1 uM by mass spectrometry based pull down assay; assay type: cell-based
[24] = target: Acylamino-acid-releasing enzyme (Homo sapiens) (UniProt P13798); experiment: Binding affinity to APEH in human NCI-H358 cells at 1 uM by mass spectrometry based pull down assay; assay type: cell-based
[25] = target: Proteasome subunit beta type-6 (Homo sapiens) (UniProt P28072); experiment: Binding affinity to PSMB6 in human NCI-H23 cells at 1 uM by mass spectrometry based pull down assay; assay type: cell-based
[26] = target: Protein phosphatase 1G (Homo sapiens) (UniProt O15355); experiment: Binding affinity to PPM1G in human NCI-H358 cells at 1 uM by mass spectrometry based pull down assay; assay type: cell-based

Protein LSM12 (Homo sapiens), sequence (Q3MHD2 whole entry): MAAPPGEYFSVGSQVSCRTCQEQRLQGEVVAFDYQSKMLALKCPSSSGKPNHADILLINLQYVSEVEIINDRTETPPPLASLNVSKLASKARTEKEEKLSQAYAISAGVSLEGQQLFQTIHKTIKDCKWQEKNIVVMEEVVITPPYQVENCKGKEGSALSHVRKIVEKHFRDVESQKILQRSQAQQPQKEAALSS
Proteasome subunit beta type-6 (Homo sapiens), sequence (P28072 whole entry): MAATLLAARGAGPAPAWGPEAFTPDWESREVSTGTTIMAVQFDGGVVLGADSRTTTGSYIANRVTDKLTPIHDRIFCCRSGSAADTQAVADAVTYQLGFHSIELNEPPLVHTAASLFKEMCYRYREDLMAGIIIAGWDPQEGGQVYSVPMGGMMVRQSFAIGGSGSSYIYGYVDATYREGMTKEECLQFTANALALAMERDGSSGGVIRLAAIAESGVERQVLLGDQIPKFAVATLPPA
COP9 signalosome complex subunit 8 (Homo sapiens), sequence (Q99627 whole entry, one chain of several): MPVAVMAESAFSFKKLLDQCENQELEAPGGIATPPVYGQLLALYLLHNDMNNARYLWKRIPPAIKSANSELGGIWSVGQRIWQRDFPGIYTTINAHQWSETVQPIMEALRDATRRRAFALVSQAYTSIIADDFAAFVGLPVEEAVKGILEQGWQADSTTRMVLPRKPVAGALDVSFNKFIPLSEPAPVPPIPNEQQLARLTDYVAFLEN
Serine/threonine-protein kinase TAO2 (Homo sapiens), sequence (Q9UL54 whole entry): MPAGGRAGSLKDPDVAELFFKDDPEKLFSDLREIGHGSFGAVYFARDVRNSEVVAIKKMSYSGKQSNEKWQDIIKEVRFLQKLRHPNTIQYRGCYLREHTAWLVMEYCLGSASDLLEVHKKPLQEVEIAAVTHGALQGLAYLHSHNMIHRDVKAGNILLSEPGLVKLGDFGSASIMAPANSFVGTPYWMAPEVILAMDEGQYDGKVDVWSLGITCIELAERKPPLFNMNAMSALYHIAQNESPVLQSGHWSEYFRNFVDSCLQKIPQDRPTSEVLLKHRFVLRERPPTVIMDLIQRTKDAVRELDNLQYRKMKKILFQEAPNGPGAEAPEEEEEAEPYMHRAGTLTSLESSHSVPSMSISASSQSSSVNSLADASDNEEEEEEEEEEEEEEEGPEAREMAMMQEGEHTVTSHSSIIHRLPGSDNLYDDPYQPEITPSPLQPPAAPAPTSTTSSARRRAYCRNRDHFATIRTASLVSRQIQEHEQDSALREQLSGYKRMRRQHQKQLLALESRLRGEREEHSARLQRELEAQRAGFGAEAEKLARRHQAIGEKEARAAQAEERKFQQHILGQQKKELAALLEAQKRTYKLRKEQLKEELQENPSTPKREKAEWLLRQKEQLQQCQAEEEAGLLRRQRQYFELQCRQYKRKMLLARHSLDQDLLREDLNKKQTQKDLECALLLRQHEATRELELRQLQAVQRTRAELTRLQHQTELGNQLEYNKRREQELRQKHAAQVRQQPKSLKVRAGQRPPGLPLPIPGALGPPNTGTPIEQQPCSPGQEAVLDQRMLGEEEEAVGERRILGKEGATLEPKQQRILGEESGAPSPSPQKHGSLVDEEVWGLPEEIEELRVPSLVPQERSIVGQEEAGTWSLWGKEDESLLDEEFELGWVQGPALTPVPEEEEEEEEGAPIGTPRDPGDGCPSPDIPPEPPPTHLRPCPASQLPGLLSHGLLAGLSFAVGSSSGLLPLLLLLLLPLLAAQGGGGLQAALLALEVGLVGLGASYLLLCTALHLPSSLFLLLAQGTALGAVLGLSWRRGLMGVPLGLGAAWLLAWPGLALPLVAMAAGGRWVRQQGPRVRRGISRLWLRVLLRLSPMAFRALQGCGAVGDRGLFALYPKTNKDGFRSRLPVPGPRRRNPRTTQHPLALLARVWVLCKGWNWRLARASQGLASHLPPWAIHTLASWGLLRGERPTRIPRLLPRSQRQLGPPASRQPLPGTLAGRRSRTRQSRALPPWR
General vesicular transport factor p115 (Homo sapiens), sequence (O60763 whole entry): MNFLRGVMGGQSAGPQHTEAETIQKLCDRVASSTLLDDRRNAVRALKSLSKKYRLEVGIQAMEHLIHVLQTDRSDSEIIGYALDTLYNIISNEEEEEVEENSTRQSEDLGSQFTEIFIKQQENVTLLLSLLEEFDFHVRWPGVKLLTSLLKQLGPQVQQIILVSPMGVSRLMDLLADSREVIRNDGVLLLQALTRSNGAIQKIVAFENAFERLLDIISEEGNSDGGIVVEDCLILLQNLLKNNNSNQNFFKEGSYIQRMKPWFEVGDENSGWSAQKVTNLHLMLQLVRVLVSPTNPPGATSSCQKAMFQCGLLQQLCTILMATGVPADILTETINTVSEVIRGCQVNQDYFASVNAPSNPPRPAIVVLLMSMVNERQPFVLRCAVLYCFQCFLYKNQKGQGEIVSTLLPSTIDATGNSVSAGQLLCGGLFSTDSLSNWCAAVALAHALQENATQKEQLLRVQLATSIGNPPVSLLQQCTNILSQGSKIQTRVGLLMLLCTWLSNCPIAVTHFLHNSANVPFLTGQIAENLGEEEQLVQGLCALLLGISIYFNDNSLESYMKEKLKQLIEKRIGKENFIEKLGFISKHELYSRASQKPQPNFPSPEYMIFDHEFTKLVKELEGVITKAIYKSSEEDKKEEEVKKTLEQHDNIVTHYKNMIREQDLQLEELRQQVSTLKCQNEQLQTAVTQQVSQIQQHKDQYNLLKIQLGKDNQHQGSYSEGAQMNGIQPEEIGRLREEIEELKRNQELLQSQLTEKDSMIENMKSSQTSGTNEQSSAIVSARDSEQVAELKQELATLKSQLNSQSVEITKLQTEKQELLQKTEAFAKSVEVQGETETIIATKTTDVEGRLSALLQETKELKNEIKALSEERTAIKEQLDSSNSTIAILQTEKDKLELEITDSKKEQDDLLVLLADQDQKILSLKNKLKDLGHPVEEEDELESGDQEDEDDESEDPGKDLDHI
Tyrosine-protein kinase receptor UFO (Homo sapiens), sequence (P30530 whole entry): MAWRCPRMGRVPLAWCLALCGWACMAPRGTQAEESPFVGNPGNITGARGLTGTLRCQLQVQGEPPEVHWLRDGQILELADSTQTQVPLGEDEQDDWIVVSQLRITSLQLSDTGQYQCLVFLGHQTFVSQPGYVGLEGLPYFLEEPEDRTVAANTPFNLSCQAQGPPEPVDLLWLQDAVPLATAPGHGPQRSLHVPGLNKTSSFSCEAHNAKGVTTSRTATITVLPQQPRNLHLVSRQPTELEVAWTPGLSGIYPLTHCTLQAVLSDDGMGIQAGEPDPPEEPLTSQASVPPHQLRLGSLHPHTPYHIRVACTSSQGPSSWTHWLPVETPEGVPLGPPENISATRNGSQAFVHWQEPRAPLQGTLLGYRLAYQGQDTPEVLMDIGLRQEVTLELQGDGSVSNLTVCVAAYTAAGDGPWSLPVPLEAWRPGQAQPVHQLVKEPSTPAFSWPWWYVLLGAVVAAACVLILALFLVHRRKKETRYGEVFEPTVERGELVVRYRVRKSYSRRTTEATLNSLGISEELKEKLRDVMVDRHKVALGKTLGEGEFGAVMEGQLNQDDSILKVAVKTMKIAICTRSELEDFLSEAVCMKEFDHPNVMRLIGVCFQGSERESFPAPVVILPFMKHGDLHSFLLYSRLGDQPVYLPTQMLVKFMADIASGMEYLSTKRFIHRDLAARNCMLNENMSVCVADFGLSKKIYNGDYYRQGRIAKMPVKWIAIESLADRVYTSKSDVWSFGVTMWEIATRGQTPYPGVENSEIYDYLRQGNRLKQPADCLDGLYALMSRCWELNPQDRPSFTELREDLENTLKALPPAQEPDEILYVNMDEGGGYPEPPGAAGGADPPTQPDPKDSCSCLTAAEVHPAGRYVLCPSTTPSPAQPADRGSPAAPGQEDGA
Translocon-associated protein subunit delta (Homo sapiens), sequence (P51571 whole entry): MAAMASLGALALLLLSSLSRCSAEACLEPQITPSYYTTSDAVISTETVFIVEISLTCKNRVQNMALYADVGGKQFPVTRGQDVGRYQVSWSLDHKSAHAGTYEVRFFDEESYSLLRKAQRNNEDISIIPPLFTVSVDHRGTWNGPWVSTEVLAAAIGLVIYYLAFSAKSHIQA
Medium-chain specific acyl-CoA dehydrogenase, mitochondrial (Homo sapiens), sequence (P11310 whole entry): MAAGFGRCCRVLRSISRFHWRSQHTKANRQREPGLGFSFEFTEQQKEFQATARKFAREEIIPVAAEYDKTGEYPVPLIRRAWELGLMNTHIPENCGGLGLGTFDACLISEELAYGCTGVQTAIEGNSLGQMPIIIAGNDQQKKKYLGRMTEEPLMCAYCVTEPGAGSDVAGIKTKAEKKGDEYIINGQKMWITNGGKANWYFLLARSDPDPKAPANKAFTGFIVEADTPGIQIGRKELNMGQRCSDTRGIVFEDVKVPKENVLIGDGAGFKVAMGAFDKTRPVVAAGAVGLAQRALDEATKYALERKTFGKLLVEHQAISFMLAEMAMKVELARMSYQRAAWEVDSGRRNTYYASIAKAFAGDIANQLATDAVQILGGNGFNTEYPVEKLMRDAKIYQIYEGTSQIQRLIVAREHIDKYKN
Citrate synthase, mitochondrial (Homo sapiens), sequence (O75390 whole entry): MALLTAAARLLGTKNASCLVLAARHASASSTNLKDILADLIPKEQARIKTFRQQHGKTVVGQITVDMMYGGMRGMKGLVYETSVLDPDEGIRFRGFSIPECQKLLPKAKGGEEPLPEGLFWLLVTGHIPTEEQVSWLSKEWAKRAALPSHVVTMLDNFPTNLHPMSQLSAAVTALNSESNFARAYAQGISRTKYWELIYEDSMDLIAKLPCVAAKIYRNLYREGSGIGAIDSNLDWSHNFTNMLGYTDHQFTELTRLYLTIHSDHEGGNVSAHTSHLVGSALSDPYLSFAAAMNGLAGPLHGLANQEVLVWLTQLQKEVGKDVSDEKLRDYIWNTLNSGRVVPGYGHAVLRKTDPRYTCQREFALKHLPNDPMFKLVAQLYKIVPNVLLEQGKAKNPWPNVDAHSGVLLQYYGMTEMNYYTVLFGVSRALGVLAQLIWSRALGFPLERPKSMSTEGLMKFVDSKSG

Structure (SMILES): C=CC(=O)Nc1ccccc1Nc1nc(Nc2ccc(N3CCN(C)CC3)cc2)ncc1Cl
inhibition [1]: 27.2%

Structure (SMILES): COc1cc(O)c2c(c1)/C=C/C[C@H](O)[C@H](O)C(=O)/C=C\C[C@H](C)OC2=O
IC50 (BaF3): 4 nM
inhibition [2]: -2.5%

Activity [3]: Active
Activity [4]: Active
Activity [5]: Active
Activity [6]: Active
Activity [7]: Active
Activity [8]: Active
Activity [9]: Active
Activity [10]: Active
Activity [11]: Active
Activity [12]: Active
Activity [13]: Active
Activity [14]: Active
Activity [15]: Active
Activity [16]: Active
Activity [17]: Active
Activity [18]: Active
Activity [19]: Active
Activity [20]: Active
Activity [21]: Active
Activity [22]: Active
Activity [23]: Active
Activity [24]: Active
Activity [25]: Active
Activity [26]: Active
Structure (SMILES): C=CC(=O)Nc1ccccc1Nc1nc(Nc2ccc(N3CCN(CCOCCOCCOCCNC(=O)CCCC[C@@H]4SC[C@@H]5NC(=O)N[C@@H]54)CC3)cc2)ncc1Cl
Activity (NCI-H23): Active
